Active and inactive are the calls of the source.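 How the source made its calls, unless noted: active means GFP response above 150% of the DMSO level; inconclusive means fewer than 70 events counted for a yeast strain; inactive means the rest.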
What was measured:
[1] = RPL19A-GFP modulators, yeast TOR pathway, confirmation, cell-based, S. cerevisiae, flow cytometry, cherry picks, mother/daughter gates (AID 2270;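 active means GFP response below 50% of the DMSO control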); details: S. cerevisiae RPL19A-GFP strain, 3 h, at 10 µM, stronger effect = lower value, 100 = same GFP as DMSO wells
[2] = LAP4-GFP expression modulators in yeast, confirmation, cell-based, cherry picks, flow cytometry, mother/daughter gates (AID 2271;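 active means GFP response above 150% of the DMSO control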;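 further: ratio of sample to DMSO plate mean so 100% equals DMSO level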); details: S. cerevisiae LAP4-GFP strain, 3 h, at 10 µM, stronger effect = higher value, 100 means same as DMSO control
How it was run: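 System: Alexa 633-stained baker's yeast GFP-fusion strain; quantity: 0.2 OD600 cells; timing: compound exposure 3 h at 30 °C, end-over-end rotation; detection: HT flow cytometry, GFP fluorescence channel; measure: per-gate (all, mother, daughter) GFP response vs DMSO; control set: DMSO-only negative wells, rapamycin 400 ng/mL positive wells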

[3] = modulators of MEP2-GFP levels in yeast, confirmation, S. cerevisiae, flow cytometry GFP, cherry picks (AID 2272;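 active means GFP response above 150% of the DMSO control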;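 further: ratio of well signal to plate DMSO mean so 100% equals DMSO level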); details: S. cerevisiae MEP2-GFP strain, 3 h, at 10 µM, stronger effect = higher value
[4] = AGP1-GFP expression modulators, hit retest, confirmation, cell-based, flow cytometry, S. cerevisiae, cherry picks (AID 2273);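 further: median GFP channel fluorescence over the whole cell population gate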; details: S. cerevisiae AGP1-GFP strain, 3 h, at 10 µM
[5] = modulators of CIT2-GFP expression in yeast, confirmation, S. cerevisiae, GFP fusion, cherry picks, mother/daughter gates (AID 2274); details: S. cerevisiae CIT2-GFP strain, flow cytometry, 3 h, at 10 µM, stronger effect = higher value
[6] = measured here: daughter cell gate
[7] = measured here: mother cell gate
[8] = measured here: daughter cell gate response
[9] = measured here: mother cell gate response

| SMILES | GFP response vs DMSO [1] | GFP response vs DMSO [1, 6] | GFP response vs DMSO [1, 7] | GFP response relative to DMSO [2] | GFP response relative to DMSO [2, 8] | GFP response relative to DMSO [2, 9] | GFP response vs DMSO [3] | GFP response, % of DMSO [4] | GFP response, % of DMSO [5] | GFP response, % of DMSO [5, 6] | GFP response, % of DMSO [5, 7] |
| --- | --- | --- | --- | --- | --- | --- | --- | --- | --- | --- | --- |
| Cc1ccc(C(=O)c2c3ccccc3[n+]([O-])n2CCC(=O)O)cc1 | 66.2% (inactive) | 70.6% | 63.3% | 102% (inactive) | 101% | 105% | 104% (inactive) | 105% (inactive) | 99.3% (inactive) | 96.4% | 99.1% |
| COc1ccc(N2C(=O)C(Cl)=C(Oc3cccc(OC)c3)C2=O)cc1 | 90.9% (inactive) | 76.4% | 79.9% | 218% (active) | 203% | 227% | 105% (inactive) | 110% (inactive) | 98.4% (inactive) | 93.7% | 80.8% |
| COc1cc(/C=C/C(=O)c2c(O)cc(C)oc2=O)cc(OC)c1O | 98.2% (inactive) | 99.6% | 96.8% | 106% (inactive) | 104% | 106% | 105% (inactive) | 101% (inactive) | 97.3% (inactive) | 99.2% | 94.4% |
| Oc1c(Br)cc(Br)cc1C=Nc1ccc2[nH]ncc2c1 | 99.5% (inactive) | 89.2% | 97.2% | 185% (active) | 124% | 176% | 112% (inactive) | 102% (inactive) | 96.4% (inactive) | 102% | 87.5% |
| Clc1ccc(-c2nnnn2-c2ccc(Cl)cc2)cc1 | 101% (inactive) | 102% | 100% | 97.7% (inactive) | 102% | 96.4% | 99.3% (inactive) | 95.9% (inactive) | 100% (inactive) | 101% | 99.3% |
| Cc1ccccc1Oc1ncnc2oc(-c3ccccc3)cc12 | 100% (inactive) | 98.9% | 101% | 96.7% (inactive) | 96% | 97.2% | 102% (inactive) | 97.2% (inactive) | 99.7% (inactive) | 99.1% | 96.1% |
| Cc1cc(-c2csc3nc[nH]c(=S)c23)cc(C)c1C | 96.3% (inactive) | 98.1% | 95% | 112% (inactive) | 114% | 109% | 127% (inactive) | 118% (inactive) | 106% (inactive) | 110% | 104% |
| CCOC(=O)c1cnn(-c2cc(C)nc3c(-c4ccccc4)c(C)nn23)c1N | 96.6% (inactive) | 97.4% | 96.6% | 95.4% (inactive) | 96% | 94% | 105% (inactive) | 94.3% (inactive) | 98.3% (inactive) | 99.1% | 97.3% |
| COC(=O)Cn1c(C)c(/C=C/c2cc[n+](C)cc2)c2ccccc21 | 100% (inactive) | 99.6% | 101% | 119% (inactive) | 121% | 117% | 129% (inactive) | 99.7% (inactive) | 117% (inactive) | 121% | 113% |
| Cc1c(O)ccc(/C=N/Nc2nc(-c3cccnc3)nc3ccccc23)c1O | 97.4% (inactive) | 95.9% | 98.5% | 97.4% (inactive) | 92.5% | 103% | 102% (inactive) | 93.9% (inactive) | 99.1% (inactive) | 96.5% | 98.7% |
| CC(C)Cn1c(=O)c(C(=O)Nc2ccncc2)c(O)c2ccccc21 | 94.7% (inactive) | 101% | 85% | 160% (active) | 122% | 155% | 117% (inactive) | 88.7% (inactive) | 97.8% (inactive) | 99.7% | 90.2% |
| Cc1cccc(OCCN2CSC(=S)N(C)C2)c1 | 95.6% (inactive) | 94.4% | 92.7% | 174% (active) | 161% | 167% | 168% (inactive) | 118% (inactive) | 131% (inactive) | 130% | 122% |
| CCOc1ccc(C(=O)/C=C/c2ccc(SC)cc2)cc1 | 98% (inactive) | 100% | 96.8% | 102% (inactive) | 99.1% | 103% | 101% (inactive) | 102% (inactive) | 100% (inactive) | 99.2% | 80.9% |
| C=CCOc1ccc(C(=O)n2cc(C(=O)OC)c3ccccc32)cc1 | 95.6% (inactive) | 97.1% | 96.4% | 96.7% (inactive) | 99.2% | 96.1% | 96.2% (inactive) | 101% (inactive) | 101% (inactive) | 103% | 101% |
| CCOC(=O)c1ccc(NC(=O)CCc2nc(-c3ccccc3)no2)cc1 | 97.3% (inactive) | 97% | 97.5% | 107% (inactive) | 107% | 108% | 106% (inactive) | 99.3% (inactive) | 101% (inactive) | 101% | 98.2% |
| O=C(Nc1ccccc1C(=O)O)c1ccccc1 | 100% (inactive) | 99.8% | 101% | 100% (inactive) | 102% | 97.5% | 102% (inactive) | 98.9% (inactive) | 99.3% (inactive) | 102% | 98% |
| O=C(/C=C/c1ccccc1[N+](=O)[O-])c1ccccc1Br | 92.9% (inactive) | 94.8% | 89.1% | 161% (active) | 139% | 180% | 101% (inactive) | 104% (inactive) | 90.9% (inactive) | 95.2% | 82.8% |
